High-throughput results from PubChem.
Rows were chosen to be rich in hits. Some 2.2% of all compounds tested hit in one or more screens of this group.
ASAP1 GAP inh: inhibitors of human ASAP1 ArfGAP activity; Q9ULH1; inhibition, % at 16.5 µM; 360,000 compounds, 0.19% hits; ASAP1-stimulated ARF1 GTP hydrolysis, GDP FP detection; in the data active = inhibition above about 25%
CendR NRP1 mod: NRP-1/CendR interaction modulation | O14786 | FAM-RPARPAR peptide binding to NRP-1, fluorescence polarization | 360,000 compounds, 0.85% hits | inhibition, % at 25 µM;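 active = inhibition or corrected inhibition above about 18%, plus a signal ratio from 0.5 to 1.5, limit read from the data, passing the limit was not always enough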
Exocytosis inh: lytic granule exocytosis inhibition; TALL-104 LAMP-1 surface exposure, flow cytometry; cells stimulated with thapsigargin and PMA; inhibition, % at 10 µM; 360,000 compounds, 0.66% hits;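 active = inhibition above about 55%, limit read from the data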
ARFGAP1 inhibitor: rat ARFGAP1 inhibition | Q62848 | Arfgap1-stimulated ARF1 GTP hydrolysis, GDP FP detection | inhibition, % at 16.5 µM | 360,000 compounds, 0.26% hits;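 active = inhibition above a per-plate limit, mean inhibition of low control wells plus 3 SD, cut at about 25% in these data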
Target sequence (Q62848 1-136 limits assumed): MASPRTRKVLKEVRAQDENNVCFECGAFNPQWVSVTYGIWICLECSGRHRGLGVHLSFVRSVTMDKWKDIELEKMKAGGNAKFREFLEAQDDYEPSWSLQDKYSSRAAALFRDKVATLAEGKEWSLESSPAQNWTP
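Assay system: purified rat His6-Arfgap1 residues 1-136 (GAP domain); Reagent: human Δ17 ARF1 bound to GTP; Dosing: 16.5 µM single point, 1.26% DMSO; Times: GTP hydrolysis reaction 2 h at 25 °C; Signal: FP, GDP Alexa 633 tracer displaced from anti-GDP antibody, 620/688 nm; Measure: % inhibition from polarization.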
V-ATPase pH: alters yeast V-ATPase proton transport. response, % at 10 µM. AID 504577. 350,000 compounds, 0.37% hits. S. cerevisiae, pHLuorin cytosolic pH fluorescence; in the data active = response mostly above about 7.3%, no sharp cut-off; inactive = mostly below about 5.4%; note: actives read high
ARFGAP1 confirm: rat ARFGAP1 inhibition, confirmed. shares compounds with ARFGAP1 inhibitor. ARFGAP1-stimulated ARF1 GTP hydrolysis, GDP tracer FP. inhibition, % at 16.5 µM. 890 compounds, 30% hits;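 active = average inhibition over triplicates above the hit cutoff set in the earlier primary screen, cut at about 25% in these data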
Target sequence (Q62848 whole entry, looked up): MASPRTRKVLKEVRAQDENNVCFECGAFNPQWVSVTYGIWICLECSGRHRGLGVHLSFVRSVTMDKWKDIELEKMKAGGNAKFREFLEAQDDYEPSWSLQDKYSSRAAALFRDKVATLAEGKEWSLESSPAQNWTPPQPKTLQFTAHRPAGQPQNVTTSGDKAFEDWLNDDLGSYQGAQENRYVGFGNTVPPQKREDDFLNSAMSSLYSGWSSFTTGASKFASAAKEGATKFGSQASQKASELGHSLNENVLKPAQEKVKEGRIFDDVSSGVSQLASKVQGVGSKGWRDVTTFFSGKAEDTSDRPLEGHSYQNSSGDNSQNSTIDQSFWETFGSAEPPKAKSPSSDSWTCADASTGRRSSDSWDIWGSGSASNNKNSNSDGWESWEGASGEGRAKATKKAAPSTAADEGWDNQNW
Large screens that a line does not name were inactive (follow-up assays come after a bar, where shown); ! = repeats disagree.

CCO[C@H]1OC(C(=O)NCc2ccccc2)=C[C@@H](c2ccc(C(F)(F)F)cc2)[C@@H]1CCCO	none
CC(C)N1CCN(Cc2ccc(-c3ccccc3Cl)o2)CC1CCO (centres undefined)	ARFGAP1 inhibitor 29 | ARFGAP1 confirm inactive
Cc1ccccc1C(=O)NC(=S)Nc1ccc(S(=O)(=O)N2CCN(C)CC2)cc1	none
COc1cc(C(c2oc(CO)cc(=O)c2O)c2oc(CO)cc(=O)c2O)cc(OC)c1OC	none
Cc1cc(=O)oc2cc(OCc3ccc(C(=O)OCC(=O)Nc4ccccc4OC(F)F)cc3)ccc12	ARFGAP1 inhibitor 42 | ARFGAP1 confirm 50
Cc1cccc(Cl)c1NC(=O)N(C)c1ccccc1	none (no result: CendR NRP1 mod, Exocytosis inh, V-ATPase pH)
O=c1[nH][nH]cc1C=Nc1ccc(Cl)cc1	ARFGAP1 inhibitor 36 | ARFGAP1 confirm inactive
COc1ccc(NC(=O)c2cccc3c(-c4cnn(C)c4)coc23)cc1	ARFGAP1 inhibitor 30 (no result: V-ATPase pH) | ARFGAP1 confirm 30
O=c1[nH]c(/C=C2\C=Nc3ccccc32)c(O)n1Cc1ccccc1F	ARFGAP1 inhibitor 25 | ARFGAP1 confirm inactive
COc1ccc(NC(=O)Nc2nnc(-c3ccco3)s2)cc1	ARFGAP1 inhibitor 35 | ARFGAP1 confirm inactive
COc1ccc(C2C(O)C(c3c[nH]c4ccccc34)=NN2C(=O)CCl)cc1 (centres undefined)	ARFGAP1 inhibitor 26 | ARFGAP1 confirm inactive
O=C1N=C(N2CCOCC2)S/C1=C/c1ccc(-c2ccccc2Cl)o1	none
Cc1[nH]c2ccccc2c1CC(=O)Nc1ccc(Nc2cccnc2)c(-c2cc(F)cc(F)c2)c1	ARFGAP1 inhibitor 26 (no result: CendR NRP1 mod, Exocytosis inh, V-ATPase pH) | ARFGAP1 confirm inactive
N#Cc1ccc(S(=O)(=O)NC(=O)[C@H]2O[C@@H](n3ccc(=O)[nH]c3=O)[C@H](O)[C@@H]2O)cc1	none (no result: CendR NRP1 mod, Exocytosis inh, V-ATPase pH)
CCc1ccc(C(=O)NNC(=O)c2cccc(S(=O)(=O)N3CCN(C)CC3)c2)cc1	none
COc1ccc(C(=O)N2CCC(C)(C(=O)O)C2)c(OC)c1 (centres undefined)	ARFGAP1 inhibitor 26 (no result: V-ATPase pH) | ARFGAP1 confirm inactive
O=C(Nc1nnc([C@@H]2O[C@H](CO)[C@@H](O)[C@H]2O)s1)Nc1ccccc1C(F)(F)F	none (no result: V-ATPase pH)
Cc1cc(C(=O)COC(=O)CC(NC(N)=O)c2ccc(Cl)cc2)c(C)n1C (centres undefined)	none
CCSc1nnc(Cc2cc(=O)[nH]c(=O)[nH]2)n1-c1ccc(Cl)cc1	ARFGAP1 inhibitor 30 | ARFGAP1 confirm inactive
Cc1ccc2nc(SCC(=O)N3CCCC3)nc(=O)n2c1	ARFGAP1 inhibitor 61 | ARFGAP1 confirm 44
COc1cccc(C(=O)N[C@H](C(=O)N2CCC[C@H]2C(=O)NCCc2ccccc2Cl)C2CCCCC2)c1	none (no result: CendR NRP1 mod, Exocytosis inh, V-ATPase pH)
CCN1CCN(C(=O)Cn2ncc3c([nH]c4ccc(C)cc43)c2=O)CC1	ARFGAP1 inhibitor 25 | ARFGAP1 confirm 29
CC1=NNC(=O)/C1=C\c1cn(-c2ccccc2)nc1-c1cccs1	none
CCC1CCC2(CC1)NC(=O)N(CC(=O)Nc1cccc(S(=O)(=O)N(C)c3ccccc3)c1)C2=O (centres undefined)	ARFGAP1 inhibitor 41 | ARFGAP1 confirm inactive
c1ccc(CNc2ccc(N3CCOCC3)cc2)cc1	none
CS(=O)(=O)N(CC(=O)Nc1ccccc1-c1ccccc1)c1ccccc1	none
CCCOc1ccc(OCCNC2CCCC2)cc1	ARFGAP1 inhibitor 26 | ARFGAP1 confirm inactive
COc1ccc(N(C(=O)c2cccnc2)S(=O)(=O)c2ccc(F)cc2)cc1	none
CN(c1cccnc1)c1ccc(NC(=O)Cc2c[nH]c3ccccc23)cc1-c1ccc(F)c(F)c1	ARFGAP1 inhibitor 25 (no result: CendR NRP1 mod, Exocytosis inh, V-ATPase pH) | ARFGAP1 confirm inactive
Cc1nn(CC(=O)NCCC2=CCCCC2)c(C)c1[N+](=O)[O-]	none
O=C(Nc1ccccc1N1CCCCC1)c1ccc(-c2ccc(Cl)cc2)o1	ARFGAP1 inhibitor 27 | ARFGAP1 confirm inactive
COC(=O)c1c(NC(=O)C2CC=CCC2C(=O)O)sc(C(N)=O)c1C (centres undefined)	ARFGAP1 inhibitor 25 | ARFGAP1 confirm inactive
O=C(CCCc1c[nH]c2ccccc12)NCc1ccccc1C(F)(F)F	none
Cc1ccc(Nc2nc(CSc3nnnn3-c3ccccc3)cs2)cc1	ARFGAP1 inhibitor 29 | ARFGAP1 confirm inactive
CCOC(=O)C1CCCN(C(=O)c2cc(OC)ccc2Br)CC1 (centres undefined)	none (no result: V-ATPase pH)
O=C(Nc1ccccc1N1CCCC1)c1ccc(Cl)cc1Cl	ARFGAP1 inhibitor 30 | ARFGAP1 confirm inactive
Cn1c(N)c(C(=O)CSc2n[nH]c(-c3ccccc3)n2)c(=O)n(C)c1=O	none
O=C(NCc1ccccc1)[C@H]1CCCN1C(=O)[C@H]1CCCN1C(=O)N1CCCCC1	none (no result: CendR NRP1 mod, Exocytosis inh, V-ATPase pH)
Cc1cc2c(nc1C)CCCN2Cc1ccccn1	none (no result: CendR NRP1 mod, Exocytosis inh, V-ATPase pH)
CC1=CC(=O)c2ccccc2C1=O	ARFGAP1 inhibitor 26! | ARFGAP1 confirm inactive
Cc1nc2ccc(C(=O)N3c4ccccc4N=C(c4ccc(C(F)(F)F)cc4)C3C(=O)NC(C)(C)C)cc2[nH]1 (centres undefined)	ARFGAP1 inhibitor 26 (no result: V-ATPase pH) | ARFGAP1 confirm inactive
COc1ccc(CNC(=O)CCS(=O)(=O)c2ccc3c(c2)NC(=O)CS3)cc1	ARFGAP1 inhibitor 25 | ARFGAP1 confirm inactive
COc1ccccc1-c1cccc2[nH]c3c(c12)CCN1C(=O)[C@H]2[C@H](C)ON(C)[C@H]2C[C@@H]31	none (no result: CendR NRP1 mod, Exocytosis inh, V-ATPase pH)
Cc1nc2ccccc2c(=O)n1NC(=O)COc1ccccc1	none
Oc1c(CN2CCOCC2)cc(CN2CCOCC2)c(O)c1O	none
c1ccc(-c2nn3nnnc3c3ccccc23)cc1	none
COc1ccc(NC(=O)c2c3c(nc4ccccc24)CCN(Cc2ccccc2)C3)c(OC)c1	ARFGAP1 inhibitor 25 | ARFGAP1 confirm inactive
CCc1cc(C(=O)NNC(=O)CCl)sc1C	ARFGAP1 inhibitor 25 | ARFGAP1 confirm inactive
CCOC(=O)C1CCN(C(=O)c2ccc(OC)cc2OC)CC1	ARFGAP1 inhibitor 29 | ARFGAP1 confirm inactive
COc1ccc(CNS(=O)(=O)CCNCc2ccccc2OC)cc1	ARFGAP1 inhibitor 52 | ARFGAP1 confirm inactive
COCCCNC(=O)C[C@H]1C[C@@]2(C(=O)OC)C(=C[C@H](COCc3ccccc3)O[C@@H]2C)N(CCC2=CCCCC2)C1=O	none (no result: CendR NRP1 mod, Exocytosis inh, V-ATPase pH)
Cc1n[nH]c(=O)nc1NCc1ccccc1	none
CC(Oc1ccccc1F)c1nnc(SCC(=O)N(c2ccccc2)C2CCS(=O)(=O)C2)o1 (centres undefined)	none
CCc1ccccc1S(=O)(=O)c1c(C)cc(C)nc1Cl	none
CCc1nc2c(OCc3cc(Cl)cc(Cl)c3)cccn2c1N(C)C(=O)c1ccc(C)cc1	none (no result: V-ATPase pH)
COc1cc(CO)c(OC)c([N+](=O)[O-])c1	none
CC(C)c1[nH]nc2c1C(c1ccc(Br)cc1)NC2=O (centres undefined)	none (no result: CendR NRP1 mod, Exocytosis inh, V-ATPase pH)
CCOC(=O)C1CCN(C(c2ccccn2)c2c(C)[nH]c3ccccc23)CC1 (centres undefined)	none
CCc1noc2cc(-c3ccccc3)n(C)c(=O)c12	none (no result: CendR NRP1 mod, Exocytosis inh, V-ATPase pH)
Cn1cc(/C=N/n2cnc3sc4c(c3c2=O)CCCC4)c2ccccc21	none
